From ChEMBL document CHEMBL1250446, “Novel targets for Huntington's disease in an mTOR-independent autophagy pathway” (Nat Chem Biol, 2008)
Active and inactive are the calls of the source. The rule behind the calls is not given here.

Columns and labels:
[1] = system: SK-N-MC; assay: Cytotoxicity against human SK-N-MC cells expressing EGFP-HDQ74 at 1 uM after 48 hrs; type: cell-based
[2] = system: SK-N-SH (Homo sapiens); assay: Induction of autophagy in human SK-N-SH cells expressing EGFP-HDQ74 assessed as reduction in EGFP-HDQ74 aggregation at 1 uM after 48 hrs by densitometric analysis
[3] = system: HeLa; assay: Induction of autophagy in human HeLa cells expressing EGFP-LC3 assessed as increase in LC3-2 level at 400 nM; type: functional, cell-based
[4] = system: SK-N-SH; assay: Induction of autophagy in human SK-N-SH cells expressing EGFP-HDQ74 assessed as reduction in EGFP-HDQ74 aggregation at 500 uM after 48 hrs by densitometric analysis; type: functional, cell-based
[5] = system: PC-12; assay: Induction of autophagy in rat stable inducible PC12 cells expressing A53T alpha-synuclein assessed as A53T alpha-synuclein clearance at 500 uM after 24 hrs by densitometric analysis; type: functional, cell-based
Procedure, shortened: (§1)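 Inducible PC12 A53T α-synuclein (HA) cells induced with 1 μg/ml doxycycline for 48 h. Doxycycline then removed for 24 h with compound or DMSO. Remaining protein measured by anti-HA immunoblot, densitometry relative to actin.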

[6] = species on record: Danio rerio; assay: Protection of neurodegeneration in zebrafish Huntington's disease model expressing EGFP-tagged huntingtin exon with EGFP-HDQ71 in rod photoreceptor assessed as decrease in […] aggregation at 3 uM
[7] = species on record: Mus musculus; assay: Induction of autophagy in Atg deficient mouse […] expressing EGFP-HDQ74 at 1 uM after 48 hrs; type: functional
[8] = species on record: Danio rerio; assay: Protection of neurodegeneration in zebrafish Huntington's disease model expressing EGFP-tagged huntingtin exon with EGFP-HDQ71 in rod photoreceptor assessed as decrease in […] aggregation at 3 uM; type: functional, organism-based
Procedure, shortened: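 Transgenic zebrafish larvae raised in PTU to 3 d.p.f., then dark-reared 3–9 d.p.f. with drug in E3 medium (pH 7.2), refreshed daily. Fixed fish were cryosectioned at 12 μm and aggregates counted over 96 μm of the central eye. Means from 10 fish per group; ANOVA with Dunnett's test.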

[9] = species on record: Danio rerio; assay: Protection of neurodegeneration in zebrafish Huntington's disease model expressing EGFP-tagged huntingtin exon with EGFP-HDQ71 in rod photoreceptor assessed as induction of rhodopsin expression at 3 uM; type: functional, organism-based
Procedure, shortened: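 Zebrafish larvae dark-reared 3–9 d.p.f. with drug in E3, refreshed daily, then lysed in RIPA/DTT. Western blot with anti-rhodopsin (Zpr3, 1:1000), anti-Zpr1 and anti-EGFP antibodies; ECL detection.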

[10] = species on record: Danio rerio; assay: Protection of neurodegeneration in zebrafish Huntington's disease model expressing EGFP-tagged huntingtin exon with EGFP-HDQ71 in rod photoreceptor assessed as loss of rhodopsin expression at 3 uM
[11] = system: SK-N-MC; assay: Induction of autophagy in Atg positive human SK-N-MC cells expressing EGFP-HDQ74 at 1 uM after 48 hrs; type: functional, cell-based
[12] = system: SK-N-SH; assay: Induction of autophagy in human SK-N-SH cells expressing EGFP-HDQ74/m-calpain assessed as inhibition of EGFP-HDQ74 aggregation at 1 uM after 48 hrs; type: functional, cell-based
[13] = system: HeLa; assay: Induction of autophagy in human HeLa cells expressing EGFP-LC3 assessed as increase in LC3-2 level at 400 nM in presence of erythro-9-(3-(2-hydroxynonyl)adenine; type: functional, cell-based
[14] = system: COS-7; assay: Inhibition of Gsalpha in african green monkey COS7 cells expressing EGFP-HDQ74/m-calpain assessed as increase in LC3-2 level by autophagy induction assay; type: functional, cell-based; conditions: Chlorocebus aethiops
[15] = system: COS-7; assay: Induction of autophagy in african green monkey COS7 cells expressing EGFP-HDQ74/m-calpain assessed as decrease in EGFP-HDQ74 aggregation at 500 uM after 48 hrs; type: functional, cell-based; conditions: Chlorocebus aethiops
[16] = system: SK-N-MC; assay: Induction of autophagy in human SK-N-MC cells expressing EGFP-HDQ74 and endogenously I1R/alpha2 AR assessed as decrease in EGFP-HDQ74 aggregation at 1 uM after 24 hrs by densitometric analysis; type: functional, cell-based
[17] = system: PC-12; assay: Induction of autophagy in rat stable inducible PC12 cells expressing A53T alpha-synuclein and endogenously I1R assessed as increase in A53T alpha-synuclein clearance at 1 uM after 24 hrs by densitometric analysis; type: functional, cell-based; procedure, shortened: as §1
[18] = system: PC-12; assay: Induction of autophagy in rat stable inducible PC12 cells assessed as increase in LC3-2 level after 24 hrs by immunoblotting analysis; type: functional, cell-based
Procedure, shortened: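 Endogenous LC3-II in PC12 cells after 24 h exposure; immunoblot densitometry relative to actin.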

[19] = system: SK-N-MC; assay: Induction of autophagy in human SK-N-MC cells expressing A53T alpha-synuclein and endogenously I1R/alpha2 AR assessed as increase in A53T alpha-synuclein clearance at 1 uM after 24 hrs by densitometric analysis; type: functional, cell-based
[20] = system: PC-12; assay: Induction of autophagy in rat stable inducible PC12 cells expressing EGFP-HDQ74 and endogenously I1R assessed as decrease in EGFP-HDQ74 aggregation at 1 uM after 24 hrs by densitometric analysis; type: functional, cell-based
[21] = system: COS-7; assay: Induction of autophagy in african green monkey COS7 cells expressing EGFP-HDQ74 assessed as EGFP-HDQ74 aggregation at 2.5 uM after 48 hrs in presence of 50 uM ALLM; type: functional, cell-based; conditions: Chlorocebus aethiops
Procedure, shortened: (§2)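 COS-7 cells transfected with EGFP-HDQ74 (1.5 μg/well) for 4 h, then exposed for the last 24 h of a 48 h post-transfection period. ALLM (50 μM) was added 15 min before thapsigargin. Cells fixed in 4% PFA with DAPI mount; ~200 EGFP-positive cells per sample scored blinded for aggregates. Triplicate, at least twice; odds ratios.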

[22] = system: PC-12; assay: Induction of autophagy in rat stable inducible PC12 cells expressing A53T alpha-synuclein assessed as A53T alpha-synuclein clearance at 2.5 uM after 24 hrs by densitometric analysis; type: functional, cell-based
Procedure, shortened: (§3)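 Stable inducible PC12 line: A53T α-synuclein (HA-tagged) induced with 1 μg/ml doxycycline for 48 h, then switched off by doxycycline removal for 24 h during treatment. For ALLM (50 μM), 15 min pre-treatment. Anti-HA immunoblot, densitometry relative to actin; DMSO control.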

[23] = system: COS-7; assay: Induction of autophagy in african green monkey COS7 cells expressing EGFP-Atg5 assessed as increase in Atg5 level at 10 uM after 48 hrs by immunoblotting analysis; type: functional, cell-based; conditions: Chlorocebus aethiops
Procedure, shortened: (§4)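 COS-7 cells co-transfected 4 h with EGFP-Atg5 plus EGFP as transfection control (3:1 ratio), then treated. Atg5 level and cleavage assessed by immunoblotting.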

[24] = system: COS-7; assay: Induction of autophagy in african green monkey COS7 cells assessed as increase in steady state LC-3 positive vesicles at 2.5 uM after 2 hrs by immunofluorescence analysis; type: functional, cell-based; conditions: Chlorocebus aethiops
Procedure, shortened: (§5)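 COS-7 cells treated 2 h, fixed in 4% paraformaldehyde, then immunostained with anti-LC3 and Alexa-conjugated secondary antibodies. LC3-positive vesicles imaged by confocal microscopy (63x oil lens) at room temperature.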

[25] = system: PC-12; assay: Induction of autophagy in rat stable inducible PC12 cells expressing A53T alpha-synuclein assessed as A53T alpha-synuclein clearance at 2.5 uM after 24 hrs by densitometric analysis in presence of 50 uM ALLM; type: functional, cell-based; procedure, shortened: as §3
[26] = system: COS-7; assay: Induction of autophagy in african green monkey COS7 cells expressing EGFP-Atg5 assessed as increase in Atg5 level at 2.5 uM after 48 hrs by immunoblotting analysis; type: functional, cell-based; conditions: Chlorocebus aethiops; procedure, shortened: as §4
[27] = system: COS-7; assay: Induction of autophagy in african green monkey COS7 cells assessed as increase in LC-3-2 positive vesicles at 2.5 uM after 2 hrs by immunofluorescence analysis n presence of 400 nM bafilomycin A1; type: functional, cell-based; conditions: Chlorocebus aethiops
[28] = system: COS-7; assay: Effect on mTOR-signaling in african green monkey COS7 cells assessed as phospho-S6K at 2.5 uM by immunoblotting analysis; type: cell-based; conditions: Chlorocebus aethiops
Procedure, shortened: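 COS-7 cells exposed 24 h (0.2 μM rapamycin as positive control for mTOR inhibition); lysates immunoblotted for phospho-S6K, with densitometry of phospho-S6K relative to total S6K.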

[29] = system: COS-7; assay: Induction of autophagy in african green monkey COS7 cells assessed as increase in LC-3-2 positive vesicles at 2.5 uM after 2 hrs by immunofluorescence analysis; type: functional, cell-based; conditions: Chlorocebus aethiops; procedure, shortened: as §5
[30] = system: COS-7; assay: Induction of autophagy in african green monkey COS7 cells assessed as intracytosolic calcium concentration nu calpain activation assay; type: functional, cell-based; conditions: Chlorocebus aethiops
[31] = system: COS-7; assay: Induction of autophagy in african green monkey COS7 cells expressing EGFP-HDQ74 assessed as EGFP-HDQ74 aggregation at 2.5 uM after 48 hrs; type: functional, cell-based; conditions: Chlorocebus aethiops; procedure, shortened: as §2
[32] = system: COS-7; assay: Induction of autophagy in african green monkey COS7 cells expressing PLC-epsilon assessed as calpain activation at 2.5 uM after 30 mins by immunoblotting analysis; type: functional, cell-based; conditions: Chlorocebus aethiops
Procedure, shortened: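 Calpain activation in COS-7 after 30 min exposure, alongside 2.5 μM thapsigargin where applied; immunoblot of the active calpain small subunit.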

[33] = system: COS-7; assay: Induction of autophagy in african green monkey COS7 cells expressing EGFP-HDQ74 assessed as huntingtin mutant aggregation at 10 uM after 48 hrs; type: functional, cell-based; conditions: Chlorocebus aethiops
Procedure, shortened: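 COS-7 cells seeded at 1×10⁵/well for 24 h, then transfected with pEGFP-HDQ74 (1.5 μg/well) using LipofectAMINE for 4 h. Compound added, and cells fixed at 48 h and mounted in DAPI. About 200 EGFP-positive cells per sample were scored for presence of aggregates by a blinded observer. Triplicate, at least twice.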

[34] = system: SK-N-SH (Homo sapiens); assay: Induction of autophagy in human SK-N-SH cells assessed as increase in LC3-2 level at 3 uM after 24 hrs by immunoblotting analysis

CN(C)C(=O)C(CCN1CCC(O)(c2ccc(Cl)cc2)CC1)(c1ccccc1)c1ccccc1 [LOPERAMIDE]
Activity [1]: Non-toxic
Activity [2]: Active

CCCCc1oc2ccccc2c1C(=O)c1cc(I)c(OCCN(CC)CC)c(I)c1 [AMIODARONE]
Activity [1]: Non-toxic
Activity [2]: Active

CO/C1=C\C(C)=C\[C@@H](C)[C@@H](O)[C@@H](C)C/C(C)=C/C=C/[C@H](OC)[C@@H]([C@@H](C)[C@@H](O)[C@H](C)[C@@]2(O)C[C@@H](O)[C@H](C)[C@@H](C(C)C)O2)OC1=O
Activity [3]: Active

CCCC(=O)Nc1ncnc2c1ncn2[C@@H]1O[C@@H]2COP(=O)(O)O[C@H]2[C@H]1OC(=O)CCC
Activity [4]: inactive
Activity [5]: inactive

Clc1cccc(Cl)c1NC1=NCCN1
Activity [6]: Active
Activity [7]: inactive
Activity [8]: Active
Activity [9]: Active
Activity [10]: inactive
Activity [11]: Active
Activity [2]: Active
Activity [12]: inactive

CCCCCC[C@@H]([C@@H](C)O)n1cnc2c(N)ncnc21 (relative stereo)
Activity [13]: inactive

O=C(Nc1cc(C(=O)Nc2ccc(S(=O)(=O)O)cc2S(=O)(=O)O)cc(C(=O)Nc2ccc(S(=O)(=O)O)cc2S(=O)(=O)O)c1)Nc1cc(C(=O)Nc2ccc(S(=O)(=O)O)cc2S(=O)(=O)O)cc(C(=O)Nc2ccc(S(=O)(=O)O)cc2S(=O)(=O)O)c1
Activity [14]: Active
Activity [15]: Active

COCCOC(=O)C1=C(C)NC(C)=C(C(=O)OC(C)C)C1c1cccc([N+](=O)[O-])c1 (stereo not drawn) [NIMODIPINE]
Activity [1]: Non-toxic
Activity [2]: Active

CCOC(=O)C1=C(C)NC(C)=C(C(=O)OC)C1c1cccc([N+](=O)[O-])c1 (stereo not drawn) [NITRENDIPINE]
Activity [1]: Non-toxic
Activity [2]: Active

CCCC(CCC)C(=O)O [VALPROIC ACID]
Activity [6]: Active
Activity [1]: Non-toxic
Activity [10]: inactive
Activity [2]: Active

C=C[C@@]1(C)CC(=O)[C@]2(O)[C@@]3(C)[C@@H](O)CCC(C)(C)[C@@H]3[C@H](O)[C@H](OC(C)=O)[C@@]2(C)O1
Activity [4]: inactive
Activity [5]: inactive

C1COC(NC(C2CC2)C2CC2)=N1
Activity [16]: Active
Activity [17]: Active
Activity [18]: Dose-dependent effect
Activity [19]: Active
Activity [20]: Active

C/C=C(/C)C(=O)O[C@H]1C(C)=C2[C@H]([C@@H]1OC(=O)CCCCCCC)[C@@](C)(OC(C)=O)C[C@H](OC(=O)CCC)[C@@]1(O)[C@H]2OC(=O)[C@@]1(C)O
Activity [21]: Active
Activity [22]: inactive
Activity [23]: Active
Activity [24]: Active
Activity [25]: Active
Activity [26]: Active
Activity [27]: inactive
Activity [28]: inactive
Activity [29]: Active
Activity [30]: inactive
Activity [31]: inactive

O=C(Nc1ncnc2c1ncn2[C@@H]1O[C@@H]2COP(=O)(O)O[C@H]2[C@H]1O)c1ccccc1
Activity [32]: Active

Clc1cccc(Cl)c1N=C1NCCN1 [CLONIDINE]
Activity [1]: Non-toxic

CO[C@@H]1[C@@H]2OP(=O)(O)OC[C@H]2O[C@H]1n1c(Sc2ccc(Cl)cc2)nc2c(N)ncnc21
Activity [32]: inactive
Activity [33]: inactive

Nc1cc(N2CCCCC2)nc(N)[n+]1[O-] [MINOXIDIL]
Activity [7]: inactive
Activity [1]: Non-toxic
Activity [11]: Active
Activity [34]: Active
Activity [2]: Active
